Tests used:
Malme-3M = assay: Cytotoxicity against human MALME-3M cells assessed as cell growth at 10 uM after 48 hrs by SRB assay relative to control; format: functional; conditions: read-out: Activity
Outline: (§1)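 First-stage NCI-60 screen by the NCI Developmental Therapeutics Program. Each compound was tested once at a single concentration of 10 μM against the 60-cell-line panel. Growth percentage was reported for each cell line.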

M14 = assay: Cytotoxicity against human M14 cells assessed as cell growth at 10 uM after 48 hrs by SRB assay relative to control; format: functional; conditions: M14, 48 h, read-out: Activity; outline: as §1
MDA-MB-435 = assay: Cytotoxicity against human MDA-MB-435 cells assessed as cell growth at 10 uM after 48 hrs by SRB assay relative to control; format: functional; conditions: MDA-MB-435, 48 h, read-out: Activity
Outline: (§2)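 First-stage NCI DTP one-dose screen against the 60 human tumour cell line panel. Compounds were tested at a single 10 μM level, and results are given as growth percentage.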

UACC-62 = assay: Cytotoxicity against human UACC62 cells assessed as cell growth at 10 uM after 48 hrs by SRB assay relative to control; format: functional; conditions: UACC-62, 48 h, read-out: Activity
Outline: (§3)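 NCI-60 one-dose screen run by NCI DTP: each cell line exposed to a single 10 µM dose, and percentage growth recorded against untreated growth.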

OVCAR-3 = assay: Cytotoxicity against human OVCAR3 cells assessed as cell growth at 10 uM after 48 hrs by SRB assay relative to control; format: functional; conditions: OVCAR-3, 48 h, read-out: Activity; outline: as §2
OVCAR-5 = assay: Cytotoxicity against human OVCAR5 cells assessed as cell growth at 10 uM after 48 hrs by SRB assay relative to control; format: functional; conditions: OVCAR-5, 48 h, read-out: Activity; outline: as §2
SK-OV-3 = assay: Cytotoxicity against human SKOV3 cells assessed as cell growth at 10 uM after 48 hrs by SRB assay relative to control; format: functional; conditions: SK-OV-3, 48 h, read-out: Activity; outline: as §2
786-0 = assay: Cytotoxicity against human 786-0 cells assessed as cell growth at 10 uM after 48 hrs by SRB assay relative to control; format: functional; conditions: 786-0, 48 h, read-out: Activity; outline: as §1
A498 = assay: Cytotoxicity against human A498 cells assessed as cell growth at 10 uM after 48 hrs by SRB assay relative to control; format: functional; conditions: A498, 48 h, read-out: Activity; outline: as §1
SN12C = assay: Cytotoxicity against human SN12C cells assessed as cell growth at 10 uM after 48 hrs by SRB assay relative to control; format: functional; conditions: read-out: Activity; outline: as §2
TK-10 = assay: Cytotoxicity against human TK10 cells assessed as cell growth at 10 uM after 48 hrs by SRB assay relative to control; format: functional; conditions: TK-10, 48 h, read-out: Activity; outline: as §3
PC-3 [1] = assay: Cytotoxicity against human PC3 cells assessed as cell growth at 10 uM after 48 hrs by SRB assay relative to control; format: functional; conditions: PC-3, 48 h, read-out: Activity; outline: as §2
BT-549 = assay: Cytotoxicity against human BT549 cells assessed as cell growth at 10 uM after 48 hrs by SRB assay relative to control; format: functional; conditions: BT-549, 48 h, read-out: Activity; outline: as §1
T47D = assay: Cytotoxicity against human T47D cells assessed as cell growth at 10 uM after 48 hrs by SRB assay relative to control; format: functional; conditions: read-out: Activity; outline: as §3
MDA-MB-468 = assay: Cytotoxicity against human MDA-MB-468 cells assessed as cell growth at 10 uM after 48 hrs by SRB assay relative to control; format: functional; conditions: MDA-MB-468, 48 h, read-out: Activity; outline: as §2
PC-3 [2] = assay: Cytotoxicity against human PC3 cells after 48 hrs by SRB assay; format: functional, cell-based; conditions: PC-3, 48 h
Outline: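 Second-stage NCI-60 panel run by the NCI Developmental Therapeutics Program, covering nine tumour subpanels. Five concentrations were tested: 0.01, 0.1, 1, 10 and 100 μM. Percentage growth at each level was plotted against log10 drug concentration. GI50, TGI and LC50 were read from these dose-response curves. Subpanel MID values were divided into the full-panel MID to give selectivity ratios.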

DU-145 = assay: Cytotoxicity against human DU145 cells after 72 hrs by MTT assay; format: functional, cell-based; conditions: DU-145, 72 h
Outline: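 DU-145 cells grown in RPMI-1640 with 5% heat-inactivated fetal calf serum at 37 °C, 5% CO2. About 2×10^3 cells per well were seeded and incubated for 24 h. Compounds were dissolved in DMSO freshly and diluted into medium (vehicle 0.1% DMSO), then cells were exposed for 72 h. MTT was added for 3 h at 37 °C and absorbance read at 570 nm.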

HL-60(TB) = assay: Cytotoxicity against human HL-60(TB) cells assessed as cell growth at 10 uM after 48 hrs by SRB assay relative to control; format: functional; conditions: HL-60, 48 h, read-out: Activity
Outline: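 NCI Developmental Therapeutics Program 60-cell-line screen, first stage: a single dose of 10 μM against the panel, reported as percentage growth.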

K562 = assay: Cytotoxicity against human K562 cells assessed as cell growth at 10 uM after 48 hrs by SRB assay relative to control; format: functional; conditions: K562, 48 h, read-out: Activity; outline: as §1
MOLT-4 = assay: Cytotoxicity against human MOLT4 cells assessed as cell growth at 10 uM after 48 hrs by SRB assay relative to control; format: functional; conditions: MOLT-4, 48 h, read-out: Activity; outline: as §2
SR = assay: Cytotoxicity against human SR cells assessed as cell growth at 10 uM after 48 hrs by SRB assay relative to control; format: functional; conditions: read-out: Activity; outline: as §3
[3] = Cytotoxicity against human EKVX cells assessed as cell growth at 10 uM after 48 hrs by SRB assay relative to control; format: functional; conditions: read-out: Activity; outline: as §1
NCI-H23 = assay: Cytotoxicity against human NCI-H23 cells assessed as cell growth at 10 uM after 48 hrs by SRB assay relative to control; format: functional; conditions: NCI-H23, 48 h, read-out: Activity; outline: as §2
HCC 2998 = assay: Cytotoxicity against human HCC2998 cells assessed as cell growth at 10 uM after 48 hrs by SRB assay relative to control; format: functional; conditions: HCC 2998, 48 h, read-out: Activity; outline: as §1
HT-29 = assay: Cytotoxicity against human HT-29 cells assessed as cell growth at 10 uM after 48 hrs by SRB assay relative to control; format: functional; conditions: HT-29, 48 h, read-out: Activity; outline: as §1
SNB-19 = assay: Cytotoxicity against human SNB19 cells assessed as cell growth at 10 uM after 48 hrs by SRB assay relative to control; format: functional; conditions: SNB-19, 48 h, read-out: Activity; outline: as §3
SNB-75 = assay: Cytotoxicity against human SNB75 cells assessed as cell growth at 10 uM after 48 hrs by SRB assay relative to control; format: functional; conditions: SNB-75, 48 h, read-out: Activity; outline: as §3
U-251 = assay: Cytotoxicity against human U251 cells assessed as cell growth at 10 uM after 48 hrs by SRB assay relative to control; format: functional; conditions: U-251, 48 h, read-out: Activity; outline: as §3
LOX IMVI = assay: Cytotoxicity against human LOXIMVI cells assessed as cell growth at 10 uM after 48 hrs by SRB assay relative to control; format: functional; conditions: read-out: Activity; outline: as §1
SF-295 = assay: Cytotoxicity against human SF295 cells assessed as cell growth at 10 uM after 48 hrs by SRB assay relative to control; format: functional; conditions: SF-295, 48 h, read-out: Activity; outline: as §2

Structure (SMILES)	growth at 10 µM (Malme-3M)	growth at 10 µM (M14)	growth at 10 µM (MDA-MB-435)	growth at 10 µM (UACC-62)	growth at 10 µM (OVCAR-5)	growth at 10 µM (786-0)	growth at 10 µM (SN12C)	growth at 10 µM (TK-10)	growth at 10 µM (BT-549)	growth at 10 µM (T47D)	growth at 10 µM (MDA-MB-468)	IC50 (PC-3 [2])	IC50 (DU-145)	growth at 10 µM (NCI-H23)	growth at 10 µM (HCC 2998)	growth at 10 µM (HT-29)	growth at 10 µM (SNB-19)	growth at 10 µM (SNB-75)	growth at 10 µM (U-251)	growth at 10 µM (LOX IMVI)	further results
COc1ccc(Sc2cc3c(c4nsnc24)C(=O)c2ccccc2C3=O)cc1	89.5%	92.9%	119%	109%	103%	94.9%	107%	136%	92.9%	89.7%	113%	> 15 µM	8.26 µM	89.1%	107%	101%	114%	79%	103%	90.2%	growth at 10 µM (OVCAR-3): 110%; growth at 10 µM (SK-OV-3): 106%; growth at 10 µM (A498): 84.8%; growth at 10 µM (PC-3 [1]): 82.8%; growth at 10 µM (HL-60(TB)): 103%; growth at 10 µM (K562): 92%; growth at 10 µM (MOLT-4): 82.9%; growth at 10 µM (SR): 102%; growth at 10 µM [3]: 149%
Cc1ccc(Sc2cc3c(c4nsnc24)C(=O)c2ccccc2C3=O)c(C)c1	108%	101%	106%	94.5%	106%	105%	98.7%	127%	94.5%	75.4%	100%	> 15 µM	15.9 µM	89.4%	121%	101%	102%	76%	105%	90.4%	growth at 10 µM (OVCAR-3): 105%; growth at 10 µM (SK-OV-3): 110%; growth at 10 µM (A498): 84.4%; growth at 10 µM (PC-3 [1]): 76.1%; growth at 10 µM (HL-60(TB)): 99.9%; growth at 10 µM (K562): 68%; growth at 10 µM (MOLT-4): 91%; growth at 10 µM (SR): 70.3%; growth at 10 µM [3]: 109%
CCOc1cccc(Sc2cc3c(c4nsnc24)C(=O)c2ccccc2C3=O)c1	109%	104%	106%	109%	117%	100%	105%	125%	104%	86.5%	108%	> 15 µM	> 15 µM	94.1%	105%	106%	103%	77.2%	110%	84.1%	growth at 10 µM (SK-OV-3): 99.4%; growth at 10 µM [3]: 102%
COc1cccc(Sc2cc3c(c4nsnc24)C(=O)c2ccccc2C3=O)c1	113%	94.2%	72.5%	87.7%	123%	103%	95.9%	131%	94.9%	69.1%	93.5%	> 15 µM	> 15 µM	76.4%	105%	105%	106%	81.8%	101%	71%	growth at 10 µM (OVCAR-3): 85.8%; growth at 10 µM (SK-OV-3): 110%; growth at 10 µM (A498): 83.7%; growth at 10 µM (PC-3 [1]): 76%; growth at 10 µM (HL-60(TB)): 84.5%; growth at 10 µM (K562): 38.5%; growth at 10 µM (MOLT-4): 35.8%; growth at 10 µM (SR): 36.1%; growth at 10 µM [3]: 105%
O=C1c2ccccc2C(=O)c2c1cc(SCc1ccc(Cl)cc1)c1nsnc21	86.4%	126%		102%	104%	118%	93.6%	122%	115%	83.8%	83.4%	> 15 µM	7.51 µM	82.1%	103%	96.4%	104%	63.4%	94.4%	86.7%	growth at 10 µM (OVCAR-3): 113%; growth at 10 µM (PC-3 [1]): 82.9%; growth at 10 µM (HL-60(TB)): 57.4%; growth at 10 µM (K562): 67.5%; growth at 10 µM (MOLT-4): 22.7%; growth at 10 µM (SR): 63.7%
O=C1c2ccccc2C(=O)c2c1cc(Sc1cccc(Cl)c1)c1nsnc21	-86.6%	-76.4%	-82.3%	-65%	109%	-2.06%	-66.2%	53.8%	36.2%	-42.3%	-79.2%	5.64 µM	1.75 µM	-26.9%	102%	102%	56.9%	26.1%	-69.5%	-59.2%	growth at 10 µM (SK-OV-3): 95.4%; growth at 10 µM [3]: 43.6%
Cc1cccc(C)c1Sc1cc2c(c3nsnc13)C(=O)c1ccccc1C2=O	73.7%	122%	96.8%	91.7%	114%	115%	67.7%	119%	105%	66.8%	45.9%	6.74 µM	7.88 µM	67.4%	101%	97.7%	94.8%	69.4%	53.9%	44.6%	growth at 10 µM (OVCAR-3): 1%; growth at 10 µM (PC-3 [1]): 59.9%; growth at 10 µM (HL-60(TB)): 47.8%; growth at 10 µM (K562): 43.1%; growth at 10 µM (MOLT-4): 32.6%; growth at 10 µM (SR): 35.5%; growth at 10 µM [3]: 82.4%; growth at 10 µM (SF-295): 91.1%

Reference: ChEMBL document CHEMBL3621107, “Ring fusion strategy for synthesis and lead optimization of sulfur-substituted anthra[1,2-c][1,2,5]thiadiazole-6,11-dione derivatives as promising scaffold of antitumor agents” (Eur J Med Chem, 2015)
